ChEMBL document CHEMBL3877303 (J Med Chem, 2017)

Legend:
[1] = molecular target: BCR/ABL p210 fusion protein (Homo sapiens, UniProt A1Z199); assay: Inhibition of human BCR/ABL p210 fusion protein expressed in BAF3 cells assessed as growth inhibition measured after 72 hrs by CellTiter-Glo or CCK8 assay; format: cell-based
Outline: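 Seeded at 1 to 2.5×10^4 cells/mL with various compound concentrations, 72 h. Viability read by CellTiter-Glo luminescence or CCK-8 absorbance (450/655 nm), normalized to DMSO control, GI50 from curve fit, triplicate testing.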

[2] = Growth inhibition of mouse BAF3 cells measured after 72 hrs by CellTiter-Glo or CCK8 assay; format: cell-based
Outline: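 Cells at 1 to 2.5×10^4 cells/mL were incubated with a range of compound concentrations for 72 h. Viability was read by CellTiter-Glo luminescence or CCK-8 absorbance (450/655 nm) and normalized to DMSO control. GI50 came from curve fitting, with triplicate testing.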

[3] = molecular target: T1, Mast/stem cell growth factor receptor Kit (Homo sapiens, UniProt P10721); conditions: BaF3
[4] = molecular target: T1, Mast/stem cell growth factor receptor Kit; assay: Inhibition of recombinant C-terminal polyhistidine-tagged human c-KIT expressed in mammalian expression system using Tyr 06 peptide as substrate measured after 1hr by FRET based Z'Lyte assay

T1 sequence (P10721 whole entry): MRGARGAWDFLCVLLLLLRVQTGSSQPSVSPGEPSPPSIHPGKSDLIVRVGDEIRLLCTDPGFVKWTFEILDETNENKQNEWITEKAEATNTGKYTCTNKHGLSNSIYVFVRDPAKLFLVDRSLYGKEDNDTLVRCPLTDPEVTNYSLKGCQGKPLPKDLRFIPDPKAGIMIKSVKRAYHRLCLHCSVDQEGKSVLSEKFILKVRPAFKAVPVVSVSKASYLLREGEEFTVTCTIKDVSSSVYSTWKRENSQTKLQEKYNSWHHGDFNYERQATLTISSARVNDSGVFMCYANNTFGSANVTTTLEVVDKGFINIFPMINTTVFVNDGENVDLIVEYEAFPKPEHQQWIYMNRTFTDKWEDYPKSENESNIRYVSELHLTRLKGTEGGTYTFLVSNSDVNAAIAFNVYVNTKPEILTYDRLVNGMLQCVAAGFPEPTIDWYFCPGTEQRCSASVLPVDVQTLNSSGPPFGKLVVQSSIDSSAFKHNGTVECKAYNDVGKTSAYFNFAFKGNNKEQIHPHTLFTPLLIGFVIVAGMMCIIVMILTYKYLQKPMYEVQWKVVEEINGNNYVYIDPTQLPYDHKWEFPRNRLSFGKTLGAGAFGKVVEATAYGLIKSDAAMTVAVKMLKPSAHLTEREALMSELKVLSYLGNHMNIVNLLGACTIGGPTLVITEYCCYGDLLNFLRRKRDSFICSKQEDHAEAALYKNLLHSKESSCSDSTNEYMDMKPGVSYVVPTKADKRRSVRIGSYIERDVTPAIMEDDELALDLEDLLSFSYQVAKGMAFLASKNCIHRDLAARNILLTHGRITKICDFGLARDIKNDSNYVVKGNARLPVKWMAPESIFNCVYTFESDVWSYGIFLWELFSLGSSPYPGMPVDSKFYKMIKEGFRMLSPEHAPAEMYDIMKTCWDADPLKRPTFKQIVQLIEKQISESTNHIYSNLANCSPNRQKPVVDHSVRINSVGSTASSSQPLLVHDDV
BCR/ABL p210 fusion protein, sequence (A1Z199 1-97): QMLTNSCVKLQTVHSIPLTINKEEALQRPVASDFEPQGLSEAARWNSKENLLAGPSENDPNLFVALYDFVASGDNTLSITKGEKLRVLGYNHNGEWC

Row | GI50 [1] | GI50 [3] | IC50 [4] | SMILES | GI50 at 72 h [2]
1 | 5520 nM | 780 nM |  | Cc1ccc(NC(=O)c2ccc(CN3CCN(C)CC3)c(C(F)(F)F)c2)cc1OC1CCN(C(=O)Cc2cccnc2)CC1 | 6490 nM
2 | 998 nM | 300 nM |  | CCC(=O)N1CCC(Oc2cc(NC(=O)c3ccc(CN4CCN(C)CC4)c(C(F)(F)F)c3)ccc2C)CC1 | > 10000 nM
3 | 168 nM | 200 nM |  | Cc1ccc(NC(=O)c2ccc(CN3CCN(C)CC3)c(C(F)(F)F)c2)cc1OC1CCN(C(=O)c2cnc(N)nc2)CC1 | > 10000 nM
4 | 219 nM | 37 nM |  | Cc1ccc(NC(=O)c2ccc(CN3CCN(C)CC3)c(C(F)(F)F)c2)cc1OC1CCN(C(=O)c2cncc(Cl)c2)CC1 | 2870 nM
5 | 1970 nM | 1600 nM |  | Cc1ccc(NC(=O)c2ccc(CN3CCN(C)CC3)c(C(F)(F)F)c2)cc1OC1CCN(C(=O)c2ccc(=O)[nH]c2)CC1 | > 10000 nM
6 | 79 nM | 28 nM | 214 nM | Cc1cncc(C(=O)N2CCC(Oc3cc(NC(=O)c4ccc(CN5CCN(C)CC5)c(C(F)(F)F)c4)ccc3C)CC2)c1 | 800 nM
7 | 203 nM | 210 nM | 336 nM | Cc1ccc(NC(=O)c2ccc(CN3CCN(C)CC3)c(C(F)(F)F)c2)cc1OC1CCN(C(=O)c2cnccc2C)CC1 | 2680 nM
8 | 2000 nM | 63 nM |  | Cc1ccc(NC(=O)c2ccc(CN3CCN(C)CC3)c(C(F)(F)F)c2)cc1OC1CCN(C(=O)c2cccnc2F)CC1 | 1520 nM
9 | 3220 nM | 2500 nM |  | Cc1ccc(NC(=O)c2ccc(CN3CCN(C)CC3)c(C(F)(F)F)c2)cc1OC1CCN(c2ncccn2)CC1 | 8100 nM
10 | 4770 nM | 600 nM |  | Cc1ccc(NC(=O)c2ccc(CN3CCN(C)CC3)c(C(F)(F)F)c2)cc1OC1CCN(S(=O)(=O)c2ccccc2)CC1 | 5100 nM
11 | 86 nM | 320 nM |  | Cc1ccc(NC(=O)c2ccc(CN3CCN(C)CC3)c(C(F)(F)F)c2)cc1OC1CCN(C(=O)c2cnc3ccccc3c2)CC1 | 1300 nM
12 | 3070 nM | 1630 nM |  | Cc1ccc(NC(=O)c2ccc(CN3CCN(C)CC3)c(C(F)(F)F)c2)cc1OC1CCN(C(=O)CN(C)C)CC1 | > 10000 nM
13 | 635 nM | 550 nM |  | Cc1ccc(NC(=O)c2ccc(CN3CCN(C)CC3)c(C(F)(F)F)c2)cc1OC1CCN(C(=O)c2ccccc2)CC1 | 4730 nM
14 | 427 nM |  |  | C=CC(=O)N1CCC(Oc2cc(NC(=O)c3ccc(CN4CCN(C)CC4)c(C(F)(F)F)c3)ccc2C)CC1 | > 10000 nM
15 | 135 nM | 26 nM |  | Cc1ccc(NC(=O)c2ccc(CN3CCN(C)CC3)c(C(F)(F)F)c2)cc1OC1CCN(C(=O)c2ccsc2)CC1 | 1480 nM
16 | 5400 nM | 2860 nM |  | Cc1ccc(NC(=O)c2ccc(CN3CCN(C)CC3)c(C(F)(F)F)c2)cc1OCC1CN(C(=O)c2cccnc2)C1 | 1070 nM
17 | 8410 nM | > 10000 nM |  | COc1ccc(NC(=O)c2ccc(CN3CCN(C)CC3)c(C(F)(F)F)c2)cc1OC1CCN(C(=O)c2cccnc2)CC1 | > 10000 nM
18 | 1550 nM | 3300 nM |  | Cc1ccc(NC(=O)c2ccc(CN3CCN(C)CC3)c(C(F)(F)F)c2)cc1OCCNC(=O)c1cccnc1 | > 10000 nM
19 | 164 nM | 220 nM |  | Cc1ccc(NC(=O)c2ccc(CN3CCN(C)CC3)c(C(F)(F)F)c2)cc1OC1CCN(C(=O)c2cccnc2)CC1 | > 10000 nM
20 | 773 nM | 190 nM |  | COc1cc2ncnc(N3CCC(Oc4cc(NC(=O)c5ccc(CN6CCN(C)CC6)c(C(F)(F)F)c5)ccc4C)CC3)c2cc1OC | 1200 nM
21 | 88 nM | 170 nM | 256 nM | Cc1ccc(NC(=O)c2ccc(CN3CCN(C)CC3)c(C(F)(F)F)c2)cc1OC1CCN(C(=O)c2ccncc2)CC1 | > 10000 nM
22 | 253 nM | 340 nM |  | CN1CCN(Cc2ccc(C(=O)Nc3ccc(Cl)c(OC4CCN(C(=O)c5cccnc5)CC4)c3)cc2C(F)(F)F)CC1 | > 10000 nM
23 | 72 nM | 200 nM | 644 nM | Cc1ccc(NC(=O)c2ccc(CN3CCN(C)CC3)c(C(F)(F)F)c2)cc1OC1CCN(C(=O)c2ccccn2)CC1 | > 10000 nM
24 | 8780 nM | > 5000 nM |  | Cc1ccc(NC(=O)c2ccc(CN3CCN(C)CC3)cc2)cc1OC1CCN(C(=O)c2cccnc2)CC1 | > 10000 nM
25 | 153 nM | 270 nM |  | Cc1ccc(NC(=O)c2ccc(CN3CCN(C)CC3)c(C(F)(F)F)c2)cc1OC1CCN(C(=O)c2ccoc2)CC1 | > 10000 nM
26 | 2760 nM | 62 nM |  | Cc1ccc(NC(=O)c2ccc(CN3CCN(C)CC3)c(C(F)(F)F)c2)cc1OC1CCN(C(=O)c2cccnc2Cl)CC1 | 2720 nM
27 | 4940 nM | 3820 nM |  | Cc1ccc(NC(=O)c2ccc(CN3CCN(C)CC3)c(C(F)(F)F)c2)cc1OCC1CCN(C(=O)c2cccnc2)C1 (configuration not stated) | 3980 nM
28 | 2210 nM | 370 nM |  | Cc1ccc(NC(=O)c2ccc(CN3CCN(C)CC3)c(C(F)(F)F)c2)cc1OC1CCN(C(=O)c2cccnc2C)CC1 | 540 nM
